Source: ChEMBL document CHEMBL5344415, “Synthesis and Characterization of Phenylalanine Amides Active against Mycobacterium abscessus and Other Mycobacteria” (J Med Chem, 2023)
Values after ≈ are worked out from the molar mass of the structure shown.

What was measured:
MCF7 = assay: Cytotoxicity against human MCF7 cells assessed as reduction in cell viability incubated for 72 hrs by SRB assay; assay type: toxicity, cell-based
[1] = test system: Mycobacteroides abscessus; assay: Antibacterial activity against Mycobacterium abscessus ATCC 19977 expressing tomato RFP infected in human THP-1 cells assessed as bacterial growth inhibition incubated for 4 days in RPMI medium by RFP fluorescence based assay; assay type: functional; conditions: ATCC 19977, 96 h, time 4 day
Procedure, shortened: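 RFP M. abscessus washed, moved into RPMI, filtered through 5 µm and opsonised with 10 % human serum for 30 min. THP-1 cells infected at MOI 5:1 with PMA 40 ng/mL for 4 h at 37 °C, then washed. Infected cells (1x10⁵/well) given a ten-point twofold series. Incubated 4 days at 37 °C, 5 % CO₂. Cells PFA-fixed and DAPI-stained. RFP quantified by imaging. Controls were DMSO and 1.5 µM bedaquiline. Duplicate.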

[2] = Kinetic solubility of compound in PBS at 0.78 to 500 uM measured immediately by nephelometric method; assay type: physicochemical; conditions: buffer, dose 0.78-500 µM
Procedure, shortened: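 DMSO stocks prediluted in DMSO, then diluted 1:50 into PBS (2 % DMSO final) and read immediately by nephelometry at 0.78–500 μM; blank-corrected data fitted by segmental regression; quadruplicates from one stock.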

[3] = test system: Mycobacteroides abscessus; assay: Antibacterial activity against Mycobacterium abscessus ATCC 19977 expressing tomato RFP assessed as bacterial growth inhibition incubated for 3 days in MHII medium by RFP fluorescence based broth microdilution method; assay type: functional; conditions: ATCC 19977, 72 h, time 3 day
Procedure, shortened: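 Broth microdilution in MHII broth with 0.05 % Tween 80, against the RFP-expressing strain. Twofold nine-point dilution series. Inoculum 5 x 10⁵ cells/mL from a mid-log preculture. Incubated 3 days at 37 °C. Read-out by RFP fluorescence (ex 544/em 590 nm). Controls were 1 % DMSO and 100 μM amikacin. MIC₉₀ from duplicates, averaged.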

[4] = Cytotoxicity against mouse NIH3T3 cells assessed as reduction in cell viability incubated for 72 hrs by SRB assay; assay type: toxicity, cell-based; conditions: mouse, NIH3T3 cells
A-375 = assay: Cytotoxicity against human A-375 cells assessed as reduction in cell viability incubated for 72 hrs by SRB assay; assay type: toxicity, cell-based
A2780 = assay: Cytotoxicity against human A2780 cells assessed as reduction in cell viability incubated for 72 hrs by SRB assay; assay type: toxicity, cell-based
[5] = test system: Mycobacteroides abscessus; assay: Bactericidal activity against Mycobacterium abscessus ATCC 19977 assessed as reduction in viable bacteria at 3.13 uM incubated for 4 days by microplate dilution assay relative to control; assay type: functional; conditions: time 4 day
Procedure, shortened: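 After 4 days in the microplate dilution assay, 10 µl samples (undiluted or 1:100) were plated on 7H10 with glycerol, ADS and 400 µg/mL hygromycin. Colonies counted after 4 days at 37 °C. Done in triplicate. CFU/mL compared with the inoculum counted before incubation.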

[6] = test system: Mycobacteroides abscessus; assay: Antibacterial activity against Mycobacterium abscessus Bamboo harboring inactive clarithromycin-sensitive erm41 C28 sequevar assessed as bacterial growth inhibition incubated for 3 days in 7H9 medium by optical density based method; assay type: functional; conditions: 72 h, time 3 day
[7] = test system: Mycobacteroides abscessus; assay: Antibacterial activity against MMV688845-resistant Mycobacterium abscessus Bamboo 845R-2.1 harboring rpoB/beta subunit P473L mutation assessed as bacterial growth inhibition incubated for 3 days by optical density based analysis; assay type: functional; conditions: Bamboo 845R-2.1, 72 h, time 3 day
Procedure, shortened: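 Tenfold-point twofold dilution series in 7H9, final DMSO 1 %. Final ranges typically 50–0.098 or 6.25–0.012 μM. Mid-log culture added to an initial OD₆₀₀ of 0.05 (5*10⁶ CFU/mL). Incubated 3 days at 37 °C with shaking at 110 rpm. Growth taken as OD₆₀₀ on day 3 minus day 0, as % of drug-free wells. MIC₉₀ read visually from the curves. Clarithromycin as control. Two biological replicates, averaged.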

[8] = test system: Mycobacteroides abscessus; assay: Antibacterial activity against Mycobacterium abscessus ATCC 19977 expressing tomato RFP assessed as bacterial growth inhibition incubated for 3 days in 7H9 medium by RFP fluorescence based broth microdilution method; assay type: functional; conditions: ATCC 19977, 72 h, time 3 day
Procedure, shortened: (§1)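 Broth microdilution in 7H9 with 10 % ADS and 0.05 % Tween 80. Twofold nine-point dilution series. Inoculum 5 x 10⁵ cells/mL taken from a mid-log preculture. Incubation at 37 °C, 3 days for M. smegmatis and M. abscessus, 5 days for M. intracellulare. Read-out by RFP fluorescence (ex 544/em 590 nm). Controls were 1 % DMSO and 100 μM amikacin. MIC₉₀ from duplicates, averaged.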

HeLa = assay: Cytotoxicity against human HeLa cells assessed as reduction in cell viability incubated for 72 hrs by SRB assay; assay type: toxicity, cell-based
HT-29 = assay: Cytotoxicity against human HT-29 cells assessed as reduction in cell viability incubated for 72 hrs by SRB assay; assay type: toxicity, cell-based
HEK293 = assay: Cytotoxicity against HEK293 cells assessed as reduction in cell viability incubated for 72 hrs by SRB assay; assay type: toxicity, cell-based, Homo sapiens
[9] = test system: Mycobacterium intracellulare; assay: Antibacterial activity against Mycobacterium intracellulare ATCC 35761 expressing tomato RFP assessed as bacterial growth inhibition incubated for 5 days in 7H9 medium by RFP fluorescence based broth microdilution method; assay type: functional; conditions: ATCC 35761, 120 h, time 5 day; procedure, shortened: as §1
[10] = test system: Mycobacteroides abscessus; assay: Bactericidal activity against Mycobacterium abscessus ATCC 19977 assessed as reduction in viable bacteria at 6.25 uM incubated for 4 days by microplate dilution assay relative to control; assay type: functional; conditions: time 4 day
[11] = test system: Mycolicibacterium smegmatis; assay: Antibacterial activity against Mycobacterium smegmatis mc2 155 expressing tomato RFP assessed as bacterial growth inhibition incubated for 3 days in 7H9 medium by RFP fluorescence based broth microdilution method; assay type: functional; conditions: mc2 155, 72 h, time 3 day; procedure, shortened: as §1
[12] = test system: Mycobacterium tuberculosis; assay: Antibacterial activity against Mycobacterium tuberculosis H37Rv ATCC 27294 assessed as bacterial growth inhibition incubated for 7 days in 7H9 medium by optical density based microplate reader analysis; assay type: functional; conditions: H37Rv ATCC 27294, 168 h, time 7 day
Procedure, shortened: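 Compounds serially diluted in flat-bottom 96-well plates. Mid-log culture mixed in to a final OD₆₀₀ of 0.05. Sealed plates incubated in humidified boxes at 37 °C for 7 days with shaking at 80 rpm. Turbidity read at 600 nm. MIC₉₀ taken from dose–response curves. Two biological replicates, averaged.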

| SMILES | EC50 (MCF7) [µM] | MIC50 [1] [µM] | MIC90 [1] [µM] | Kinetic_solubility [2] [µM] | MIC90 [3] [µM] | EC50 at 72 h [4] [µM] | EC50 (A-375) [µM] | EC50 (A2780) [µM] | Activity [5] [%] | MIC50 [6] [µM] | MIC90 [6] [µM] | MIC90 [7] [µM] | MIC90 [8] [µM] | EC50 (HeLa) [µM] | EC50 (HT-29) [µM] | EC50 (HEK293) [µM] | MIC90 [9] [µM] | Activity [10] [%] | MIC90 [11] [µM] | MIC90 [12] [µM] |
| --- | --- | --- | --- | --- | --- | --- | --- | --- | --- | --- | --- | --- | --- | --- | --- | --- | --- | --- | --- | --- |
| O=C(N[C@H](Cc1ccccc1)C(=O)Nc1ccccc1N1CC[S+]([O-])CC1)c1ccccc1F | > 30 | 0.78 (≈ 0.374 µg/mL) | 12.5 (≈ 5.99 µg/mL) | 431 | 3.13 (≈ 1.5 µg/mL) | > 30 | > 30 | > 30 | 81 | 0.4 (≈ 0.192 µg/mL) | 2.1 (≈ 1.01 µg/mL) | 100 (≈ 48 µg/mL) | 6.25 (≈ 3 µg/mL) | > 30 | > 30 | > 30 | 0.1 (≈ 0.048 µg/mL) | 99 | – | – |
| O=C(N[C@H](Cc1ccccc1)C(=O)Nc1ccccc1N1CCS(=O)(=O)CC1)c1cccs1 | > 30 | 0.78 (≈ 0.377 µg/mL) | 6.25 (≈ 3.02 µg/mL) | 62 | 3.13 (≈ 1.51 µg/mL) | > 30 | > 30 | 23.6 | 95 | 0.24 (≈ 0.116 µg/mL) | 1.7 (≈ 0.822 µg/mL) | – | 3.13 (≈ 1.51 µg/mL) | > 30 | > 30 | > 30 | 0.1 (≈ 0.0484 µg/mL) | 99 | 1.56 (≈ 0.754 µg/mL) | 0.2 (≈ 0.0967 µg/mL) |
| O=C(N[C@H](Cc1ccsc1)C(=O)Nc1ccccc1N1CCOCC1)c1ccccc1F | > 30 | 6.25 (≈ 2.83 µg/mL) | 25 (≈ 11.3 µg/mL) | 31 | 12.5 (≈ 5.67 µg/mL) | > 30 | > 30 | > 30 | – | 1.9 (≈ 0.862 µg/mL) | 7 (≈ 3.17 µg/mL) | – | 12.5 (≈ 5.67 µg/mL) | > 30 | > 30 | – | 0.78 (≈ 0.354 µg/mL) | – | 1.56 (≈ 0.708 µg/mL) | 3.13 (≈ 1.42 µg/mL) |
| CC[C@H]1OC(=O)[C@H](C)[C@@H](O[C@H]2C[C@@](C)(OC)[C@@H](O)[C@H](C)O2)[C@H](C)[C@@H](O[C@@H]2O[C@H](C)C[C@H](N(C)C)[C@H]2O)[C@](C)(OC)C[C@@H](C)C(=O)[C@H](C)[C@@H](O)[C@]1(C)O [CLARITHROMYCIN] | – | – | – | – | – | – | – | – | – | – | – | 0.27 (≈ 0.202 µg/mL) | – | – | – | – | – | – | – | – |
| O=C(N[C@H](Cc1ccc(O)cc1)C(=O)Nc1cc(F)ccc1N1CCS(=O)(=O)CC1)c1cccs1 | > 30 | 6.25 (≈ 3.24 µg/mL) | 25 (≈ 12.9 µg/mL) | 170 | 3.13 (≈ 1.62 µg/mL) | > 30 | > 30 | 29.7 | – | 0.4 (≈ 0.207 µg/mL) | 9 (≈ 4.66 µg/mL) | – | 6.25 (≈ 3.24 µg/mL) | > 30 | 29.8 | – | 0.05 (≈ 0.0259 µg/mL) | – | 6.25 (≈ 3.24 µg/mL) | 0.78 (≈ 0.404 µg/mL) |
| O=C(N[C@H](Cc1ccccc1)C(=O)Nc1ccccc1N1CCSCC1)c1cccs1 | 16.4 | 12.5 (≈ 5.65 µg/mL) | > 100 | 34 | 50 (≈ 22.6 µg/mL) | > 30 | > 30 | 19.8 | – | 2.5 (≈ 1.13 µg/mL) | 14 (≈ 6.32 µg/mL) | – | 12.5 (≈ 5.65 µg/mL) | > 30 | > 30 | 19.1 | 0.78 (≈ 0.352 µg/mL) | – | 3.13 (≈ 1.41 µg/mL) | 6.25 (≈ 2.82 µg/mL) |
